Experimental data published in ChEMBL document CHEMBL4725371, “A Novel Redox Modulator Induces a GPX4-Mediated Cell Death That Is Dependent on Iron and Reactive Oxygen Species” (J Med Chem, 2020).
The source made the active and inactive calls. The rule behind the calls is not given here.

What was measured:
MIA PaCa-2 [1] = experiment: Inhibition of colony formation in human MIA PaCa-2 cells at 0.375 to 0.75 uM measured after 7 to 9 days in presence of GPX4 inhibitor RSL3 by crystal violet staining based assay; assay type: functional, cell-based; conditions: dose microM 0.375-0.75, time day 7-9
Procedure, shortened: (§1)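 Cells seeded overnight in 96-well plates at 300 cells/well (MIA PaCa-2) or 600 cells/well (BxPC-3), in RPMI 1640 with 10% FBS. Inhibitor added 1 h before compound, then continuous exposure for 7–9 days until control wells were 80–90% confluent. Stained with 0.05% crystal violet for 30 min, imaged after overnight drying and quantified.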

MIA PaCa-2 [2] = experiment: Down regulation of LRPPRC expression in human MIA PaCa-2 cells at 3 times IC50 measured after 4 hrs by proteomics analysis; assay type: functional, cell-based
MIA PaCa-2 [3] = experiment: Down regulation of LRPPRC expression in human MIA PaCa-2 cells at 3 times IC50 measured after 4 hrs in presence of NQO1 inhibitor dicoumarol by proteomics analysis; assay type: functional, cell-based
MIA PaCa-2 [4] = experiment: Inhibition of colony formation in human MIA PaCa-2 cells at 0.5 to 2 uM measured after 7 to 9 days in presence of N-acetylcysteine by crystal violet staining based assay; assay type: functional, cell-based; conditions: dose microM 0.5-2, time day 7-9; procedure, shortened: as §1
MIA PaCa-2 [5] = experiment: Induction of reactive oxygen species in human MIA PaCa-2 cells at 5 to 10 uM measured up to 4 hrs by CM-H2DCFDA dye based fluorescence assay; assay type: functional, cell-based; conditions: dose microM 5-10, time hrs <=4, TDE = time-dependent effect
Procedure, shortened: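 1.8 × 10⁴ cells per well were attached overnight, then loaded with 10 μM CM-H2DCFDA in HBSS for 40 min at 37 °C and washed. Compounds were added in HBSS. Fluorescence was read at Ex 483 / Em 530 nm. TBHP was the positive control. NAC at 3 mM was used where stated.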

[6] = Toxicity in CD-1 mouse assessed as death at 10 mg/kg, iv; assay type: organism-based; conditions: in vivo
Procedure, shortened: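 CD-1 mice given a single IV injection at 10 mg/kg, three mice per group. Blood was drawn into heparinized pipettes at 0.5, 2, 4 and 7 h for plasma LC-MS/MS. Deaths were noted over the course of the study.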

MIA PaCa-2 [7] = experiment: Down regulation of LRPPRC gene expression in human MIA PaCa-2 cells at 3 times IC50 measured after 4 hrs by Trizol reagent based Bru labelling based gene sequence analysis; assay type: functional, cell-based
Procedure, shortened: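 Bru-seq: 2 × 10⁶ cells were seeded in duplicate and treated at 3 × IC50 for 4 h. Bromouridine (2 mM final) was added for the last 30 min at 37 °C. Total RNA was extracted in TRIzol. BrU-labelled RNA was captured with anti-BrdU magnetic beads, made into cDNA libraries and deep-sequenced.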

[8] = target: T1, Phospholipid hydroperoxide glutathione peroxidase GPX4 (Homo sapiens) (UniProt P36969); experiment: Binding affinity to GPX4 in human MIA PaCa-2 cells assessed as protein destabilization by measuring melting temperature at 100 uM measured after 1 hr by thermal shift assay (reference value: 60.34 degreeC); assay type: cell-based
T1 sequence (whole entry): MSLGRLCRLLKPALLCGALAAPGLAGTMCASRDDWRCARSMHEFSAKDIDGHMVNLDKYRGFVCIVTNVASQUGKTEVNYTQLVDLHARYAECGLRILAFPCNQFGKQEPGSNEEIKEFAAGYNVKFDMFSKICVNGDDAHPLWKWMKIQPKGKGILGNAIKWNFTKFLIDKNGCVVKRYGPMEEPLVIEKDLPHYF

[9] = target: Signal transducer and activator of transcription 3 (Homo sapiens) (UniProt P40763); experiment: Inhibition of STAT3 phosphorylation in human PANC-1 cells at 1.2 to 1.8 uM measured after 4 hrs by Western blot analysis; assay type: cell-based; conditions: dose microM 1.2-1.8, time 4.0 hrs
Signal transducer and activator of transcription 3 (Homo sapiens), sequence (P40763 whole entry): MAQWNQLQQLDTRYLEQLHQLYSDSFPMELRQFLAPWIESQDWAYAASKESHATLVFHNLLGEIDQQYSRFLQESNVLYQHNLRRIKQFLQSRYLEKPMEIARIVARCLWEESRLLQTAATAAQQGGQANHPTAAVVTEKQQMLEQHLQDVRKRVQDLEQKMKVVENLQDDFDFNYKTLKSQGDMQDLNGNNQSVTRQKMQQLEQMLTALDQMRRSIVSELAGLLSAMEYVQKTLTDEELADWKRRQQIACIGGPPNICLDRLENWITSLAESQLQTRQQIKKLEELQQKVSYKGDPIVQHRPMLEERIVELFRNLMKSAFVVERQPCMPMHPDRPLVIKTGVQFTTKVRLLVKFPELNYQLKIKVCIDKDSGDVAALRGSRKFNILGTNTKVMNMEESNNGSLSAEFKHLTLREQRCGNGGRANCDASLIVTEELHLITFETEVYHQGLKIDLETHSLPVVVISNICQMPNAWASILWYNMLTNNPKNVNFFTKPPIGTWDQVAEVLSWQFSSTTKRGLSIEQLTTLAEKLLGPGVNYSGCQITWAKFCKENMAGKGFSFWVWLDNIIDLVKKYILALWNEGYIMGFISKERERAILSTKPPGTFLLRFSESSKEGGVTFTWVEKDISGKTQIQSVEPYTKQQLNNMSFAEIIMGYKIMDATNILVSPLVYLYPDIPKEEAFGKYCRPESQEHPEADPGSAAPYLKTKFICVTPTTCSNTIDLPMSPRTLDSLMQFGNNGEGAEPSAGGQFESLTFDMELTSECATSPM
Procedure, shortened: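 Cells were treated 4 h at the stated concentrations and lysed in RIPA with protease and phosphatase inhibitors. 25 μg protein was resolved on 10% SDS gels, transferred to PVDF and probed for STAT3, pSTAT3, pH2AX and GAPDH. Detection used fluorescent secondary antibodies, with normalisation to loading control.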

MIA PaCa-2 [10] = experiment: Effect on glutathione level in human MIA PaCa-2 cells at 1.5 to 6 uM measured after 2 to 4 hrs by GSH/GSSG-glo assay; assay type: functional, cell-based; conditions: dose microM 1.5-6, time hrs 2-4
Procedure, shortened: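 GSH/GSSG-Glo luminescent assay: 15,000–20,000 MIA PaCa-2 cells per well, attached overnight, treated 2 h and 4 h. Cells were lysed with total or oxidized glutathione reagent, then luciferin generation (30 min, room temperature) and detection reagents added. Luminescence was read after 15 min. Ratio was computed from net RLU as (total − GSSG)/(GSSG/2).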

MIA PaCa-2 [11] = experiment: Down regulation of LRPPRC expression in human MIA PaCa-2 cells at 3 times IC50 measured after 4 hrs in presence of NAC by proteomics analysis; assay type: functional, cell-based
BXPC-3 = experiment: Cytotoxicity against human BXPC-3 cells measured after 72 hrs by MTT assay; assay type: functional, cell-based; conditions: BXPC-3, 72 h
Procedure, shortened: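 Cells were kept in RPMI 1640 with 10% FBS at 37 °C, 5% CO₂, under 35 passages. Cells were seeded, attached overnight and treated with compound or DMSO for 72 h. MTT was added at 0.3 mg/mL for 3 h, then dissolved in DMSO and read as absorbance at 570 nm. IC50 was fitted from the curve. Values are mean ± sd of three independent experiments.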

[12] = Drug metabolism in mouse plasma assessed as 2-amino-3-[6-[4-(4-methylpiperazin-1-yl)anilino]-5,8-dioxo-quinazolin-7-yl]sulfanyl-propanoic acid formation at 500 uM measured after 0.5 hrs by LC-MS/MS analysis; assay type: ADME, cell-free
Procedure, shortened: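 Compound (500 μM DMSO stock, 1 μL per 500 μL) was incubated in pooled mouse plasma. Samples were taken at 0.5 h and metabolites identified by LC-MS/MS.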

MIA PaCa-2 [13] = experiment: Down regulation of PNPT1 expression in human MIA PaCa-2 cells at 3 times IC50 measured after 4 hrs in presence of NQO1 inhibitor dicoumarol by proteomics analysis; assay type: functional, cell-based

## CN1CCN(c2ccc(NC3=CC(=O)c4ncncc4C3=O)cc2)CC1
MIA PaCa-2 [1]
  inhibition: inactive
MIA PaCa-2 [2]
  Activity: Active
MIA PaCa-2 [3]
  Activity: inactive
MIA PaCa-2 [4]
  inhibition: inactive
MIA PaCa-2 [5]
  Activity: Tde
[6]
  Activity: Toxic
MIA PaCa-2 [7]
  Activity: Active
[8]
  Tm: 57.6 °C
[9]
  inhibition: Active
MIA PaCa-2 [10]
  Activity: inactive
MIA PaCa-2 [11]
  Activity: Active
BXPC-3
  IC50: 900 nM
[12]
  Drug metabolism: Metabolite_Detected
MIA PaCa-2 [13]
  Activity: inactive
